Laboratory results as given in ChEMBL document CHEMBL1136237, “2-piperidin-4-yl-benzimidazoles with broad spectrum antibacterial activities” (2003).
Values after ≈ are worked out from the molar mass of the structure shown.

How the values were obtained:
[1] = Inhibition of bacterial transcription/translation
Staphylococcus aureus = assay: Antibacterial activity determined against Staphylococcus aureus; assay type: functional
In short: (§1)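 Broth microdilution: an overnight-culture bacterial suspension was added to compound in 2.5% DMSO in water, giving a final inoculum of about 10^2–10^3 CFU/well. Plates were incubated 20–24 h at 37 °C, and growth relative to a no-compound control was read as A595. MIC was given as a range: complete inhibition at the upper concentration, viable cells at the lower.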

Enterococcus faecalis [2] = assay: Antibacterial activity determined against Enterococcus faecalis ATCC 828; assay type: functional
In short: as §1

Enterococcus faecium [3] = assay: Antibacterial activity determined against Enterococcus faecium ATCC 6569; assay type: functional
In short: as §1

Enterococcus faecium [4] = assay: Antibacterial activity determined against Enterococcus faecium ATCC 882; assay type: functional
In short: as §1

Enterococcus faecalis [5] = assay: Antibacterial activity determined against Enterococcus faecalis ATCC 4200; assay type: functional
In short: as §1

Enterococcus faecalis [6] = assay: Antibacterial activity determined against Enterococcus faecalis ATCC 11823; assay type: functional
In short: as §1

Enterococcus faecalis [7] = assay: Anti-bacterial activity determined against Enterococcus faecalis ATCC 49757; assay type: functional
In short: as §1

Enterococcus faecalis [8] = assay: Antibacterial activity determined against Enterococcus faecalis ATCC 23241; assay type: functional
In short: as §1

Escherichia coli = assay: Antibacterial activity determined against Escherichia coli; assay type: functional
In short: as §1

IC50 [1]: > 100 µM | MIC (Staphylococcus aureus): 12 µM (≈ 5.97 µg/mL) | MIC (Enterococcus faecalis [2]): 6 µM (≈ 2.98 µg/mL) | MIC (Enterococcus faecium [3]): 6 µM (≈ 2.98 µg/mL) | MIC (Enterococcus faecium [4]): 12 µM (≈ 5.97 µg/mL) | MIC (Enterococcus faecalis [5]): 12 µM (≈ 5.97 µg/mL) | MIC (Enterococcus faecalis [6]): 6 µM (≈ 2.98 µg/mL) | MIC (Enterococcus faecalis [7]): 12 µM (≈ 5.97 µg/mL) | MIC (Enterococcus faecalis [8]): 12 µM (≈ 5.97 µg/mL) | MIC (Escherichia coli): 12 µM (≈ 5.97 µg/mL)
SMILES: Clc1cc2nc(C3CCNCC3)n(Cc3ccc(CNCCCn4ccnc4)cc3)c2cc1Cl
